Results as given in PMC8049015 (Journal of Clinical Pharmacology, 2020).
Read-outs that look alike come from different tables or passages of the source. Marks after values point to notes of the source that are not given here.

What was measured:
[1] = assay type: in vivo, human; conditions: steady state, median (5th to 95th percentiles), model‐predicted
Summary of the method: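 Plasma exposures at steady state over a dosing interval (median, 5th–95th percentiles) were predicted by a 2-compartment population-PK model for the oral extended-release once-daily regimens. Absorption was mixed zero- and first-order with a lag time. Sparse samples from weeks 2 and 4 (predose) and weeks 8, 12 and 16 (any time) were assayed by validated LC-MS.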

[2] = system: subjects with moderate to severe atopic dermatitis; assay: Phase 2b dose‐ranging study, observed efficacy in week 16; assay type: in vivo, human; conditions: week 16, NRI
[3] = system: subjects with moderate to severe atopic dermatitis; conditions: week 16, placebo 23%, cited from earlier work
[4] = 7.5, 15, 30 mg once daily, 16 weeks; cited from earlier work
[5] = system: subjects with moderate to severe atopic dermatitis; assay: Exposure‐response logistic regression models; assay type: in vivo, human; conditions: logit scale; week 16, NRI; estimate
Summary of the method: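 Week-16 EASI-75, EASI-90 and IGA 0/1 responses from 167 phase 2b adults were each fitted by logistic regression with an Emax link, with estimates on the logit scale. The exposure was individual steady-state Cavg from empirical Bayesian population-PK parameters. Drug effect was tested by likelihood ratio at P < .01. Covariates were selected stepwise (entry P < .01, removal P < .001). Models were chosen by AIC, fit and precision.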

[6] = system: subjects with moderate to severe RA; conditions: cited from earlier work
[7] = cited from earlier work
[8] = system: moderate to severe atopic dermatitis; conditions: phase 3 studies; cited from earlier work
[9] = 15 mg once daily extended‐release

CC[C@@H]1CN(C(=O)NCC(F)(F)F)C[C@@H]1c1cnc2cnc3[nH]ccc3n12 [upadacitinib]
Cmin ([1]; 7.5 mg once daily extended‐release): 2.0 (0.56‐6.2) ng/mL
Cmax [1, 9]: 41.2 (27.7‐65.8) ng/mL
Cmin [1, 9]: 2.7 (1.2‐11.3) ng/mL
Cmin ([1]; 30 mg once daily extended‐release): 6.6 (2.1‐22.1) ng/mL
Observed percentage of subjects achieving EASI‐75 ([2]; 7.5 mg once daily): [29] %
Observed percentage of subjects achieving EASI‐90 ([2]; 7.5 mg once daily): [14] %
Observed percentage of subjects achieving IGA 0/1 ([2]; 7.5 mg once daily): [14] %
Observed percentage of subjects achieving EASI‐90 ([2]; 15 mg once daily): [26] %
Observed percentage of subjects achieving IGA 0/1 ([2]; 15 mg once daily): [31] %
Observed percentage of subjects achieving EASI‐90 ([2]; 30 mg once daily): [50] %
Observed percentage of subjects achieving IGA 0/1 ([2]; 30 mg once daily): [50] %
Mean improvement in EASI from baseline ([3]; 7.5 mg once daily): 39%
Mean improvement in EASI from baseline ([3]; 15 mg once daily): 62%
Mean improvement in EASI from baseline ([3]; 30 mg once daily): 74%
Dose relationship for serious infections or overall incidence of adverse events [4]: no dose relationship was observed
Dose‐limiting safety events [4]: No dose‐limiting safety events were observed
Emax, probability of achieving EASI‐75 [5]: 5.35 (17% ^a )
Emax, probability of achieving EASI‐90 [5]: 6.2 (13% ^a )
Emax, probability of achieving IGA 0/1 [5]: 5.78 (12% ^a )
Estimated increase in the percentage of subjects achieving ACR 20/50/70 responses or DAS‐28 low disease activity and clinical remission, 30 mg once daily compared with 15 mg once daily exposures [6]: < 5%
Oral bioavailability of the extended‐release tablet relative to the same dose of the immediate‐release formulation [7]: 76%
Dose proportionality of plasma exposure ([7]; over the evaluated dose range across clinical studies): approximately dose proportional
Accumulation with repeated dosing ([7]; twice daily immediate‐release or once daily extended‐release): no significant accumulation

dupilumab
Patients who achieved no or almost no disease activity [8]: < 40%
